Experimental data taken from ChEMBL document CHEMBL2203082, “Thiorhodamines containing amide and thioamide functionality as inhibitors of the ATP-binding cassette drug transporter P-glycoprotein (ABCB1)” (Bioorg Med Chem, 2012).

Columns and labels:
[1] = Ratio of permeability from apical to basal side of MDCK2 cells expressing MDR1 assessed as fraction of mass extracted by methanol wash at 5 uM in presence of LSN 335984 to permeability from apical to basal side of MDCK2 cells expressing MDR1 assessed as fraction of mass extracted by methanol wash at 5 uM in absence of LSN 335984; format: ADME, cell-based, Canis lupus familiaris; conditions: dog, mdck-ii
Outline: (§1)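 MDCKII-MDR1 cells on Transwell polycarbonate filters (50,000 cells cm−2), used day 6. 5 μM compound added to donor chamber (AB or BA). Donor and receiver sampled after 1 h at 37 °C with nutation. Cell-associated fraction taken by methanol extraction of monolayer after AB flux. Quantified by LC-MS/MS. ±SD.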

[2] = n-Octanol-water partition coefficient, log P of the compound at pH 7.4 by shake flask method; format: physicochemical
[3] = Permeability from apical to basal side of MDCK2 cells expressing MDR1 assessed as fraction of mass extracted by methanol wash at 5 uM after 1 hr by LC-MS/MS analysis in presence of LSN 335984; format: ADME, cell-based, Canis lupus familiaris; conditions: dog, mdck-ii; outline: as §1
[4] = Permeability from apical to basal side of MDCK2 cells expressing MDR1 at 5 uM after 1 hr by LC-MS/MS analysis; format: ADME, cell-based, Canis lupus familiaris, MDCK-II; conditions: dog, MDCK-MDR1; read-out: permeability; outline: as §1
[5] = molecular target: P-gp (ABCB1) ATPase activity (Homo sapiens, UniProt P08183); assay: Binding affinity to human His10-tagged P-gp expressed in BHK cells assessed as induction of ATPase activity measured as inorganic phosphate release by spectrophotometric analysis relative to control; format: cell-based; conditions: read-out: FC
P-gp (ABCB1) ATPase activity, sequence (P08183 whole entry): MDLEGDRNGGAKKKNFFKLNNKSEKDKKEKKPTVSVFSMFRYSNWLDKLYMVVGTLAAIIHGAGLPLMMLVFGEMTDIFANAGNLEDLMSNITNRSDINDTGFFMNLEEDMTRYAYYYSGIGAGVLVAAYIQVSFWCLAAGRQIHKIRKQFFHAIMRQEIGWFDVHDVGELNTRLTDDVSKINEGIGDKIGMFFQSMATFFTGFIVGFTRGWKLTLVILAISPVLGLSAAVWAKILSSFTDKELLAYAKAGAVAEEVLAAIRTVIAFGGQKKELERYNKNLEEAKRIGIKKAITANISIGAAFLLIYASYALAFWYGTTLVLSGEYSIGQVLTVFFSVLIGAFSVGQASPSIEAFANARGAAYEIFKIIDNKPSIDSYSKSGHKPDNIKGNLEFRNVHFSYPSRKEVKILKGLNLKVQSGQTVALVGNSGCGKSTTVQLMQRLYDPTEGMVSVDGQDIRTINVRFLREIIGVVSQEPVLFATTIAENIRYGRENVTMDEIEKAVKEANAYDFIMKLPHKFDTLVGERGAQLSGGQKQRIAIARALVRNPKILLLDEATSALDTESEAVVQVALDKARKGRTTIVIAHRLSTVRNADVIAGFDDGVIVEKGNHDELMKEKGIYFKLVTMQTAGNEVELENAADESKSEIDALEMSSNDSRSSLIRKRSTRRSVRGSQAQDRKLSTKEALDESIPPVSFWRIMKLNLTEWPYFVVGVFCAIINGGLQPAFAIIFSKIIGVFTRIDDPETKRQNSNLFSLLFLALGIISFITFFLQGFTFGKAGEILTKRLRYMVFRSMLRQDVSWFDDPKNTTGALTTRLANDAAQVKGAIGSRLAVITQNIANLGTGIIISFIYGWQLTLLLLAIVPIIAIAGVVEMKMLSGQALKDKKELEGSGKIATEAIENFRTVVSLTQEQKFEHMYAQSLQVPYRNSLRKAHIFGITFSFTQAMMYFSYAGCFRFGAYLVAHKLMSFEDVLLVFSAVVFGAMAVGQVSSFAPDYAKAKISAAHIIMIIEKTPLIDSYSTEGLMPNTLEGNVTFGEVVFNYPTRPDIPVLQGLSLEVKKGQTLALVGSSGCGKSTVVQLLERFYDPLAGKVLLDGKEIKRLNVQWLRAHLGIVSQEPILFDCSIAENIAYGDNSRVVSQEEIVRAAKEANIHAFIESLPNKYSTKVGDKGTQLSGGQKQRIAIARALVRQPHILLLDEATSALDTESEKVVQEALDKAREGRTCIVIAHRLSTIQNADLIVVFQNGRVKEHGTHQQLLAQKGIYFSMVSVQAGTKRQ

[6] = Ratio of permeability from basal to apical side of MDCK2 cells expressing MDR1 in absence of LSN 335984 to permeability from basal to apical side of MDCK2 cells expressing MDR1 in presence of LSN 335984; format: ADME, cell-based, Canis lupus familiaris; conditions: dog, mdck-ii; outline: as §1
[7] = molecular target: T1, P-gp (MDR1, ABCB1) (Homo sapiens, UniProt P08183); assay: Inhibition of MDR1 transfected in MDCK2 cells assessed as increase in calcein AM uptake at 2.5*10^-5 M incubated for 30 mins prior to calcein AM influx measured after 20 mins by fluorimetric analysis relative to LSN 335984; format: cell-based, MDCK-II; conditions: dog, MDCK2 cells transfected with MDR1, probe calcein AM
T1 sequence (P08183 whole entry): as above
Outline: (§2)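 MDCKII-MDR1 cells (passage 16-42) seeded 40,000 cells/well, used day 4. Washed with DPBS plus 10−2 M Hepes pH 7.4, then incubated 30 min at 37 °C with compound in this buffer with 4.3 mg mL−1 BSA. Compound solution then replaced with one also holding 0.5 μg mL−1 calcein AM, 20 min more.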

[8] = molecular target: T2, ATP-dependent translocase ABCB1 (Homo sapiens, UniProt P08183); assay: Inhibition of MDR1 transfected in MDCK2 cells assessed as increase in calcein AM uptake incubated for 30 mins prior to calcein AM influx measured after 20 mins by fluorimetric analysis; format: cell-based, MDCK-II
T2 sequence (P08183 whole entry): as above

[9] = molecular target: T1, P-gp (MDR1, ABCB1); assay: Inhibition of MDR1 transfected in MDCK2 cells assessed as increase in calcein AM uptake at 5*10^-6 M incubated for 30 mins prior to calcein AM influx measured after 20 mins by fluorimetric analysis relative to LSN 335984; format: cell-based, MDCK-II; conditions: dog, MDCK2 cells transfected with MDR1, probe calcein AM; outline: as §2
[10] = Permeability from apical to basal side of MDCK2 cells expressing MDR1 assessed as fraction of mass extracted by methanol wash at 5 uM after 1 hr by LC-MS/MS analysis; format: ADME, cell-based, Canis lupus familiaris; conditions: dog, mdck-ii; outline: as §1
[11] = Permeability from basal to apical side of MDCK2 cells expressing MDR1 at 5 uM after 1 hr by LC-MS/MS analysis; format: ADME, cell-based, Canis lupus familiaris, MDCK-II; conditions: dog, MDCK-MDR1; read-out: permeability; outline: as §1
[12] = molecular target: T2, ATP-dependent translocase ABCB1; assay: Inhibition of MDR1 transfected in MDCK2 cells assessed as inhibition of [3H]vinblastine efflux incubated for 30 mins prior to [3H]vinblastine addition by scintillation counting; format: cell-based, MDCK-II
Outline: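 Transwell MDCKII-MDR1 monolayers on day 6, rinsed 10 min in DPBSH at 37 °C. Conditioned with compound at 1 × 10−10 to 1 × 10−5 M in BSA/DPBSH. [3H]-vinblastine added to the basolateral side. Apical buffer replaced every 10 min, and apical [3H] counted by scintillation. IC50 calculated from the curve.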

[13] = molecular target: T2, ATP-dependent translocase ABCB1; assay: Inhibition of human His10-tagged P-gp ATPase activity expressed in BHK cells assessed as verapamil-induced inorganic phosphate release incubated for 15 mins prior to verapamil addition by spectrophotometric analysis; format: cell-based
Outline: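 P-gp-His10 stably expressed in BHK cells, Ni-chelate purified and mixed 1:1 with 10 mg/ml sheep brain phosphatidylethanolamine. Pre-incubated with compound 15 min at 20 °C. […] Released inorganic phosphate measured.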

SMILES | Ratio [1] | logD [2] | permeability [3] | Papp A→B at 1 h, 5 µM [4] | fold induction [5] | Ratio [6] | inhibition at 20 min, 25 µM [7] | IC50 [8] | inhibition at 20 min, 5 µM [9] | permeability [10] | Papp B→A at 1 h, 5 µM [11] | IC50 [12] | IC50 [13]
CCN(CC)C(=S)c1ccc(-c2c3ccc(=[N+](C)C)cc-3sc3cc(N(C)C)ccc23)s1.F[P-](F)(F)(F)(F)F | 5.1 | 1.2 | 56% | ≤ 0.1 ×10⁻⁶ cm/s | 12.1 | 41 | 3% | 14 µM | 0% | 11% | 21 ×10⁻⁶ cm/s |  | 
CN(C)c1ccc2c(-c3ccc(C(=O)N4CCCCC4)s3)c3ccc(=[N+](C)C)cc-3sc2c1 |  | 1.5 |  |  |  |  |  |  |  |  |  |  | 
CCN(CC)C(=O)c1ccc(-c2c3ccc(=[N+](C)C)cc-3sc3c4c5c(cc23)CCCN5CCC4)s1.F[P-](F)(F)(F)(F)F | 4.8 | 1.9 | 28% | ≤ 0.1 ×10⁻⁶ cm/s | 5.6 | 12 | 41% | 10 µM | 0% | 5.8% | 21 ×10⁻⁶ cm/s |  | 
CCN(CC)C(=S)c1ccc(-c2c3ccc(=[N+](C)C)cc-3sc3c4c5c(cc23)CCCN5CCC4)s1.F[P-](F)(F)(F)(F)F | 1.8 | 1.7 | 45% | ≤ 0.1 ×10⁻⁶ cm/s | 4.6 | 24 | 41% | 9.6 µM | 0% | 25% | 6.5 ×10⁻⁶ cm/s |  | 
C[N+](C)=c1ccc2c(-c3ccc(C(=O)N4CCCCC4)s3)c3cc4c5c(c3sc-2c1)CCCN5CCC4.F[P-](F)(F)(F)(F)F | 6.1 | 1.4 | 42% | ≤ 0.1 ×10⁻⁶ cm/s | 4.1 | 27 | 41% | 56 µM | 0% | 6.9% | 22 ×10⁻⁶ cm/s |  | 
CCN(CC)C(=O)c1ccc(-c2c3ccc(=[N+](C)C)cc-3sc3cc4c(cc23)C(C)(C)CCN4C)s1.F[P-](F)(F)(F)(F)F | 3.3 | 1.4 | 33% | ≤ 0.1 ×10⁻⁶ cm/s | 4.7 | 14 | 64% | 7.1 µM | 0% | 10% | 37 ×10⁻⁶ cm/s | 8 µM | 
CCN(CC)C(=S)c1ccc(-c2c3ccc(=[N+](C)C)cc-3sc3cc4c(cc23)C(C)(C)CCN4C)s1.F[P-](F)(F)(F)(F)F | 1.2 | 2.7 | 64% | ≤ 0.1 ×10⁻⁶ cm/s | 4.3 | 69 | 64% | 8.8 µM | 0% | 52% | 6.9 ×10⁻⁶ cm/s | 8.7 µM | 
CN1CCC(C)(C)c2cc3c(-c4ccc(C(=O)N5CCCCC5)s4)c4ccc(=[N+](C)C)cc-4sc3cc21.F[P-](F)(F)(F)(F)F | 5.2 | 1.7 | 45% | ≤ 0.1 ×10⁻⁶ cm/s | < 2 | 31 | 64% | 13 µM | 0% | 8.6% | 23 ×10⁻⁶ cm/s | 5.6 µM | 1.1 µM
CN1CCC(C)(C)c2cc3c(-c4ccc(C(=S)N5CCCCC5)s4)c4ccc(=[N+](C)C)cc-4sc3cc21.F[P-](F)(F)(F)(F)F | 1.8 | 2.6 | 62% | ≤ 0.1 ×10⁻⁶ cm/s | < 2 | 170 | 64% | 9.3 µM | 0% | 34% | 3.4 ×10⁻⁶ cm/s | 8.9 µM | 1.7 µM
C[N+](C)=c1ccc2c(-c3ccc(C(=S)N4CCCCC4)s3)c3cc4c5c(c3sc-2c1)CCCN5CCC4.F[P-](F)(F)(F)(F)F |  |  | 64% | ≤ 0.1 ×10⁻⁶ cm/s |  |  | 41% |  | 0% | 31% | 8.3 ×10⁻⁶ cm/s |  | 
CCN(CC)C(=O)c1ccc(-c2c3ccc(=[N+](C)C)cc-3sc3cc(N(C)C)ccc23)s1 |  | 1.2 |  |  |  |  |  |  |  |  |  |  | 
